In ChEMBL document CHEMBL3758132, “Dissecting structure-activity-relationships of crebinostat: Brain penetrant HDAC inhibitors for neuroepigenetic regulation” (Bioorg Med Chem Lett, 2016):
Activity calls are given as the source filed them. No cut-off for these calls is given here.

Key:
Histone deacetylase 1 = Histone deacetylase 1 (Homo sapiens, UniProt Q13547); assay: Inhibition of human recombinant HDAC1 using acetyllysine tripeptide coupled with 7-amino-4-methylcoumarin as substrate by fluorescence assay
Sequence of Histone deacetylase 1 (Q13547 whole entry): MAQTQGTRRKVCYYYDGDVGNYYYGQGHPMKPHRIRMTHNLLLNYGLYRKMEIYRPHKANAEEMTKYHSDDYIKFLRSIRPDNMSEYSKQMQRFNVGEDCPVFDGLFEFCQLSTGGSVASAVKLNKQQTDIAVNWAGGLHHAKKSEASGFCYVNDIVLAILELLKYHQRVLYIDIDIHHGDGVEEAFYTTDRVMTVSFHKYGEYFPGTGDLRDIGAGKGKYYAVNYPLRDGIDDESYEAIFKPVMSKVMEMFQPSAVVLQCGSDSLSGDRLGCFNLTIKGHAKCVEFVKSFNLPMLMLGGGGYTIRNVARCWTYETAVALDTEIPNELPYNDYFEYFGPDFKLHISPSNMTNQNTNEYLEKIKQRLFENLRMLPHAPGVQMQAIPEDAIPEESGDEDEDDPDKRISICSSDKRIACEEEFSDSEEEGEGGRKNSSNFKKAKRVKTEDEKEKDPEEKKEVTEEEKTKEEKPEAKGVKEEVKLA

Histone deacetylase 2 = Histone deacetylase 2 (Homo sapiens, UniProt Q92769); assay: Inhibition of human recombinant HDAC2 using acetyllysine tripeptide coupled with 7-amino-4-methylcoumarin as substrate by fluorescence assay
Sequence of Histone deacetylase 2 (Q92769 whole entry): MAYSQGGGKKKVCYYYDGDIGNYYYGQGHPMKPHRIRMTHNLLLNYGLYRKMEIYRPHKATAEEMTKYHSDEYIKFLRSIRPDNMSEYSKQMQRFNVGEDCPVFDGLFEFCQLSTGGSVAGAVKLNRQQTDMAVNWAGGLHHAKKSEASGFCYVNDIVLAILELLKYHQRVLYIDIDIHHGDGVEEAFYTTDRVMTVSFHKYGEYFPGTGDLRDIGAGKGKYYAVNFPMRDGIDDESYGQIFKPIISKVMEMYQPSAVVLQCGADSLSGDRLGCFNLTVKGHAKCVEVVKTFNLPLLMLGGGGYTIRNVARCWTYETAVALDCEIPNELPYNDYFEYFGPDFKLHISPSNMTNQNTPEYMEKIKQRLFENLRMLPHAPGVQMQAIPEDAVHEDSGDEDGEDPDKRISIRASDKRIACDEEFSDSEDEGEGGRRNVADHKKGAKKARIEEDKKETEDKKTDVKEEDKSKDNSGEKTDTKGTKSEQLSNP

Histone deacetylase 3 = Histone deacetylase 3 (Homo sapiens, UniProt O15379); assay: Inhibition of human recombinant HDAC3 using acetyllysine tripeptide coupled with 7-amino-4-methylcoumarin as substrate by fluorescence assay
Sequence of Histone deacetylase 3 (O15379 whole entry): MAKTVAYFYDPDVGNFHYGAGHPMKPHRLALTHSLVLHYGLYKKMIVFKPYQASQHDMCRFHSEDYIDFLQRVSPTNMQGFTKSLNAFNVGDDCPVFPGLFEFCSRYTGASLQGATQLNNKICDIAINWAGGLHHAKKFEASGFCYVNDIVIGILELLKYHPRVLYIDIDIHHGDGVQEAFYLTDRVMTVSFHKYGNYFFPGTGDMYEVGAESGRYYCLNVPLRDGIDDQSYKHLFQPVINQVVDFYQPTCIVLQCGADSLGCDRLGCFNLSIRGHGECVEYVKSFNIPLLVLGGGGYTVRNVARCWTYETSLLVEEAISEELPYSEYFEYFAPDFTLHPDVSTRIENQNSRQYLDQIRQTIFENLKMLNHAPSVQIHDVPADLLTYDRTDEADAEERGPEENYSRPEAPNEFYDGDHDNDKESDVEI

Mus musculus [1] = species on record: Mus musculus; assay: Inhibition of HDAC in mouse forebrain primary neurons assessed as acetylation of histone H3K9 at 1 to 10 uM after 24 hrs by immunofluorescence assay
Method in brief: (§1)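 Mouse forebrain primary neuronal cultures (DIV13–14) treated 24 h at 1 and 10 μM, n=3. Cells fixed and immunostained for H3K9ac or H4K12ac; nuclear fluorescence intensity quantified by imaging. […] Mean ± SEM; unpaired t-test.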

Mus musculus [2] = species on record: Mus musculus; assay: Inhibition of HDAC in mouse forebrain primary neurons assessed as acetylation of histone H4K12 at 1 to 10 uM after 24 hrs by immunofluorescence assay; method in brief: as §1
[3] = Inhibition of HDAC in mouse forebrain primary neurons assessed as acetylation of histone H3K9 after 24 hrs by immunofluorescence assay
[4] = Cmax in C57BL/6 mouse brain at 25 mg/kg, ip after 0.5 hrs by LC/MS/MS analysis; format: ADME, organism-based; design: dose 25 mg/kg, route intraperitoneal
Method in brief: (§2)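 Mice dosed intraperitoneally at 25 mg/kg. Brains and peripheral blood were collected at each point of a 6-point time course, three mice per time point. Compound concentration was measured in processed brain and blood samples. PK parameters were derived from the concentration-time profiles.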

[5] = target: T1, Protein deacetylase HDAC6 (Homo sapiens, UniProt Q9UBN7); assay: Inhibition of human recombinant HDAC6 using acetyllysine tripeptide coupled with 7-amino-4-methylcoumarin as substrate by fluorescence assay
T1 sequence (Q9UBN7 whole entry): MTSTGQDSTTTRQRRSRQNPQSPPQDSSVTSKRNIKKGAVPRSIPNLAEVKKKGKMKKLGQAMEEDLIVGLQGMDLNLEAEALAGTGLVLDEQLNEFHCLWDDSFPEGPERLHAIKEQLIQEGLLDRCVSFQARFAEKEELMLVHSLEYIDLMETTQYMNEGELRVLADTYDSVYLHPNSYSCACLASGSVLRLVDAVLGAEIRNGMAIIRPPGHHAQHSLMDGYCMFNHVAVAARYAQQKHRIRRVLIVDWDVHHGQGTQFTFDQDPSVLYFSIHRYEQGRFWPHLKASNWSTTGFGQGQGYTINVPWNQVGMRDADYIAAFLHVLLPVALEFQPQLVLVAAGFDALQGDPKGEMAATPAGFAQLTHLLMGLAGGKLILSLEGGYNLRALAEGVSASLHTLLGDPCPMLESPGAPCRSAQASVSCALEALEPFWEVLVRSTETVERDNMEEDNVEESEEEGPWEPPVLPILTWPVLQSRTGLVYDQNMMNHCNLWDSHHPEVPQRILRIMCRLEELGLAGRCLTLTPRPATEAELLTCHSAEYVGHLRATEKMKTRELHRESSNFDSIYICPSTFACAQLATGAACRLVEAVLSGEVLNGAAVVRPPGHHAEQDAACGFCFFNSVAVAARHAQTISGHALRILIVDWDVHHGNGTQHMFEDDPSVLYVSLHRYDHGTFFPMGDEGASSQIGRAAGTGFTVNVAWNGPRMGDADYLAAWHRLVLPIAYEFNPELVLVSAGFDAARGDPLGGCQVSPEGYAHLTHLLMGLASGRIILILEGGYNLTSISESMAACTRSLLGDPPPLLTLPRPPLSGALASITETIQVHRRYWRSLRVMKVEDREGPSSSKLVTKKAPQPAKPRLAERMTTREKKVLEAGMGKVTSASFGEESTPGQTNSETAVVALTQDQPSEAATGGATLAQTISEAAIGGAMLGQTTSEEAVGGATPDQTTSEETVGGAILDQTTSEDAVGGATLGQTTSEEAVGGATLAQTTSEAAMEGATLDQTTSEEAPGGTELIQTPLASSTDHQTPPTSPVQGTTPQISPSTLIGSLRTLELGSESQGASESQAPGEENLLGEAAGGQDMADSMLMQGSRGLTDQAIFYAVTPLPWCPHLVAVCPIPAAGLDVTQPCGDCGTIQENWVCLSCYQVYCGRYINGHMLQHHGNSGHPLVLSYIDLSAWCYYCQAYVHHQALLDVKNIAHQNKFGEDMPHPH

[6] = target: Histone deacetylase 5 (Homo sapiens) (UniProt Q9UQL6); assay: Inhibition of human recombinant HDAC5 using acetyllysine tripeptide coupled with 7-amino-4-methylcoumarin as substrate by fluorescence assay
Sequence of Histone deacetylase 5 (Homo sapiens) (Q9UQL6 whole entry): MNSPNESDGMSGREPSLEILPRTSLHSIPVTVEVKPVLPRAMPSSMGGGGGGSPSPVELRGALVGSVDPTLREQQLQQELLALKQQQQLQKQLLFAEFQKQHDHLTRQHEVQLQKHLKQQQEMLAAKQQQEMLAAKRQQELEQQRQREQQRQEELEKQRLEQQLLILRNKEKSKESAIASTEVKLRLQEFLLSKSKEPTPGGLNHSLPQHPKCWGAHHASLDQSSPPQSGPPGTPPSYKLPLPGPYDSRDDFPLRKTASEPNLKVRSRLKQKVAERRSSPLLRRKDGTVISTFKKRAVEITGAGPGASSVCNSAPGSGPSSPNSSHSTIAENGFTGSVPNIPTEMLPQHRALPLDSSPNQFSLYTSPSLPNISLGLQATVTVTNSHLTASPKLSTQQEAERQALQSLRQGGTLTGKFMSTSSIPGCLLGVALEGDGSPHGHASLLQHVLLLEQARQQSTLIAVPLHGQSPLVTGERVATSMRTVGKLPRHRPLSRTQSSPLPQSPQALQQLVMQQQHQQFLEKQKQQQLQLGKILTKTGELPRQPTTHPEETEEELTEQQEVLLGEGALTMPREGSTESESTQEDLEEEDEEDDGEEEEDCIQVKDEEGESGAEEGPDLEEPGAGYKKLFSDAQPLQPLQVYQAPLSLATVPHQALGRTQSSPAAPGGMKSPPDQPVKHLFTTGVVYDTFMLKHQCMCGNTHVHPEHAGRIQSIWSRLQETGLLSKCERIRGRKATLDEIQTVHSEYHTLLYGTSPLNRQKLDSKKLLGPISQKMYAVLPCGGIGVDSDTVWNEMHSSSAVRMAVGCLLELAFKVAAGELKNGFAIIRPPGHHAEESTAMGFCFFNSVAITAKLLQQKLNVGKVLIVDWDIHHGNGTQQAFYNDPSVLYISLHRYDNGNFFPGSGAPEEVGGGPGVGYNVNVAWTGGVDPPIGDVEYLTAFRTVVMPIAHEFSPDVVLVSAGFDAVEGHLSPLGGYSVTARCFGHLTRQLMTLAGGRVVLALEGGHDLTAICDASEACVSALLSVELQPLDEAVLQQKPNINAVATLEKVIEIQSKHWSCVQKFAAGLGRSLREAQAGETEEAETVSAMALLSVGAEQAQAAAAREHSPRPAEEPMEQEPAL

[7] = Cmax in C57BL/6 mouse brain at 25 mg/kg, ip after 1 hr by LC/MS/MS analysis; format: ADME, organism-based; design: dose 25 mg/kg, route intraperitoneal; method in brief: as §2
[8] = Cmax in C57BL/6 mouse brain at 25 mg/kg, ip after 2 hrs by LC/MS/MS analysis; format: ADME, organism-based; design: dose 25 mg/kg, route intraperitoneal; method in brief: as §2
[9] = Cmax in C57BL/6 mouse brain at 25 mg/kg, ip after 6 hrs by LC/MS/MS analysis; format: ADME, organism-based; design: dose 25 mg/kg, route intraperitoneal; method in brief: as §2
[10] = Cmax in C57BL/6 mouse brain at 25 mg/kg, ip after 24 hrs by LC/MS/MS analysis; format: ADME, organism-based; design: dose 25 mg/kg, route intraperitoneal; method in brief: as §2
[11] = Cmax in C57BL/6 mouse plasma at 25 mg/kg, ip after 1 hr by LC/MS/MS analysis; format: ADME, organism-based; design: dose 25 mg/kg, route intraperitoneal; method in brief: as §2
[12] = Cmax in C57BL/6 mouse plasma at 25 mg/kg, ip after 0.5 hrs by LC/MS/MS analysis; format: ADME, organism-based; design: dose 25 mg/kg, route intraperitoneal; method in brief: as §2
[13] = Cmax in C57BL/6 mouse plasma at 25 mg/kg, ip after 2 hrs by LC/MS/MS analysis; format: ADME, organism-based; design: dose 25 mg/kg, route intraperitoneal; method in brief: as §2
[14] = Cmax in C57BL/6 mouse plasma at 25 mg/kg, ip after 6 hrs by LC/MS/MS analysis; format: ADME, organism-based; design: dose 25 mg/kg, route intraperitoneal; method in brief: as §2
[15] = Cmax in C57BL/6 mouse plasma at 25 mg/kg, ip after 12 hrs by LC/MS/MS analysis; format: ADME, organism-based; design: dose 25 mg/kg, route intraperitoneal; method in brief: as §2
[16] = Cmax in C57BL/6 mouse plasma at 25 mg/kg, ip after 24 hrs by LC/MS/MS analysis; format: ADME, organism-based; design: dose 25 mg/kg, route intraperitoneal; method in brief: as §2
[17] = Tmax in C57BL/6 mouse plasma at 25 mg/kg, ip after 0.5 to 24 hrs by LC/MS/MS analysis; format: ADME, organism-based; method in brief: as §2
[18] = AUClast in C57BL/6 mouse plasma at 25 mg/kg, ip after 0.5 to 24 hrs by LC/MS/MS analysis; format: ADME, organism-based; method in brief: as §2
[19] = AUCinfinity in C57BL/6 mouse plasma at 25 mg/kg, ip after 0.5 to 24 hrs by LC/MS/MS analysis; format: ADME, organism-based; design: dose 25 mg/kg, route intraperitoneal, time infinity; method in brief: as §2
Mus musculus [20] = assay: Half life in C57BL/6 mouse plasma at 25 mg/kg, ip after 0.5 to 24 hrs by LC/MS/MS analysis; format: ADME, organism-based; details: in vivo; method in brief: as §2
[21] = Apparent clearance in C57BL/6 mouse plasma at 25 mg/kg, ip after 0.5 to 24 hrs by LC/MS/MS analysis; format: ADME, organism-based; method in brief: as §2
[22] = Mean Residence time up to the last quantifiable time-point in C57BL/6 mouse plasma at 25 mg/kg, ip after 0.5 to 24 hrs by LC/MS/MS analysis; format: ADME, organism-based; method in brief: as §2
[23] = Tmax in C57BL/6 mouse brain at 25 mg/kg, ip after 0.5 to 24 hrs by LC/MS/MS analysis; format: ADME, organism-based; method in brief: as §2
[24] = AUClast in C57BL/6 mouse brain at 25 mg/kg, ip after 0.5 to 24 hrs by LC/MS/MS analysis; format: ADME, organism-based; method in brief: as §2
[25] = Ratio of drug level in brain to plasma in C57BL/6 mouse at 25 mg/kg, ip after 0.5 to 2 hrs by LC/MS/MS analysis; format: ADME, organism-based; details: brain and plasma, read-out: BPR
Method in brief: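 Intraperitoneal dose of 25 mg/kg in mice, three animals per time point. Compound levels in processed brain and in peripheral blood were measured at matched times. Individual brain-to-plasma concentration ratios were calculated for the 0.5 to 2 h time points.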

SMILES: O=C(CCCCCC(=O)N/N=C/c1ccc(-c2ccccn2)cc1)NO
- IC50 (Histone deacetylase 1): 2.3 nM
- IC50 (Histone deacetylase 2): 6.9 nM
- IC50 (Histone deacetylase 3): 1.4 nM

SMILES: COc1cc(O)cc(OC)c1/C=N/NC(=O)CCCCCC(=O)NO
- IC50 (Histone deacetylase 1): 31.4 nM
- IC50 (Histone deacetylase 2): 108 nM
- IC50 (Histone deacetylase 3): 25.6 nM

SMILES: Cc1ccccc1-c1ccc(/C=N/NC(=O)CCCCCC(=O)NO)cc1
- IC50 (Histone deacetylase 1): 8 nM
- IC50 (Histone deacetylase 2): 18.8 nM
- IC50 (Histone deacetylase 3): 5.4 nM

SMILES: O=C(CCCCCCC(=O)N/N=C/c1ccc(-c2ccccc2)cc1)NO
- inhibition (Mus musculus [1]): Active
- IC50 (Histone deacetylase 1): 0.7 nM
- IC50 (Histone deacetylase 2): 1 nM
- IC50 (Histone deacetylase 3): 2 nM
- inhibition (Mus musculus [2]): Active

SMILES: COc1ccc(Br)c(/C=N/NC(=O)CCCCCC(=O)NO)c1
- IC50 (Histone deacetylase 1): 0.6 nM
- IC50 (Histone deacetylase 2): 5 nM
- IC50 (Histone deacetylase 3): 1.2 nM

SMILES: O=C(CCCCCC(=O)N/N=C/c1ccc(-c2cncnc2)cc1)NO
- IC50 (Histone deacetylase 1): 3.2 nM
- IC50 (Histone deacetylase 2): 21 nM
- IC50 (Histone deacetylase 3): 2.4 nM

SMILES: O=C(CCCCCC(=O)N/N=C/c1ccc(-c2ccccc2)cc1)NO
- IC50 (Histone deacetylase 1): 1.4 nM
- IC50 (Histone deacetylase 2): 2.1 nM
- IC50 (Histone deacetylase 3): 3.4 nM
- EC50 [3]: 210 nM
- Cmax [4]: 60 nM
- IC50 [5]: 0.6 nM
- inhibition [6]: inactive

SMILES: O=C(CCCCCC(=O)N/N=C/c1ccc(-c2cccs2)cc1)NO
- IC50 (Histone deacetylase 1): 2.1 nM
- IC50 (Histone deacetylase 2): 6.3 nM
- IC50 (Histone deacetylase 3): 1.6 nM

SMILES: O=C(CCCCCC(=O)N/N=C/c1ccc(-c2cccnc2)cc1)NO
- Cmax [7]: 79.1 nM
- IC50 (Histone deacetylase 1): 1.1 nM
- IC50 (Histone deacetylase 2): 10.8 nM
- IC50 (Histone deacetylase 3): 0.8 nM
- EC50 [3]: 140 nM
- Cmax [4]: 75.7 nM
- Cmax [8]: 45.2 nM
- Cmax [9]: 13.5 nM
- Cmax [10]: 9.73 nM
- Cmax [11]: 1900 nM
- Cmax [12]: 1670 nM
- Cmax [13]: 1220 nM
- Cmax [14]: 14.9 nM
- Cmax [15]: 6.45 nM
- Cmax [16]: 3.72 nM
- Tmax [17]: 1 h
- AUC(0-t) [18]: 5.41 µM·h
- AUC(0-inf) [19]: 5.42 µM·h
- t1/2 (Mus musculus [20]): 1.28 h
- CL/F [21]: 217 mL/min/kg
- MRT [22]: 1.6 h
- Tmax [23]: 1 h
- AUC(0-t) [24]: 0.12 µM·h
- Kp [25]: 0.03
- IC50 [5]: 0.5 nM
- inhibition [6]: inactive

SMILES: O=C(CCCCCC(=O)N/N=C/c1ccc(-c2ccncc2)cc1)NO
- IC50 (Histone deacetylase 1): 3.1 nM
- IC50 (Histone deacetylase 2): 14.2 nM
- IC50 (Histone deacetylase 3): 1.8 nM

SMILES: O=C(CCCCC(=O)N/N=C/c1ccc(-c2ccccc2)cc1)NO
- inhibition (Mus musculus [1]): Active
- IC50 (Histone deacetylase 1): 19 nM
- IC50 (Histone deacetylase 2): 33 nM
- IC50 (Histone deacetylase 3): 61 nM
- inhibition (Mus musculus [2]): Active
